Test results: paper PMC6452895 (ChemMedChem, 2019)

Tests used:
SIRT3 = molecular target: T1, SIRT3 (Homo sapiens, UniProt Q9NTG7); assay: In vitro SIRT3 deacetylation inhibition, H3K9-Ac peptide substrate; assay type: biochemical; details: read-out: SIRT3 Deacetylation IC50, with 15 min pre-incubation
T1 sequence (Q9NTG7 1-399): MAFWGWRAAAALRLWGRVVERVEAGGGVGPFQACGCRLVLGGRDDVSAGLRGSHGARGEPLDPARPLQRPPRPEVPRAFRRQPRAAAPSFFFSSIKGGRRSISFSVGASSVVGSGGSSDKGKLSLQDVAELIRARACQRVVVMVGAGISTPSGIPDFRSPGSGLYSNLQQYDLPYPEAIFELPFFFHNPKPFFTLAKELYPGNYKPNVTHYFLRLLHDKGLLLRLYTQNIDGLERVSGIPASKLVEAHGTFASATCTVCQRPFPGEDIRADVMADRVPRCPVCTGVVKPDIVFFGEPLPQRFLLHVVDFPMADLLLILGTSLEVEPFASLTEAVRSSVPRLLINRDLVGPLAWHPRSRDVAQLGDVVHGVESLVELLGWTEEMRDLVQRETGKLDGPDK
How it was run: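 The enzyme was pre-incubated with NAD and test compound for 15 min, then substrate was added to start the deacetylation reaction. IC50 was determined under these pre-incubation conditions.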

ASPC1 = assay: Growth inhibition; assay type: cell-based, human; details: ASPC1, pancreatic cancer, K-Ras G12D
How it was run: (§1)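 Cancer cell lines were treated with test compound for growth inhibition. Each GI50 is the average of three independent experiments, each run in duplicate.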

HCT116 = assay: Growth inhibition; assay type: cell-based, human; details: HCT116, colon cancer, K-Ras G13D
How it was run: as §1

NCI-H23 = assay: Growth inhibition; assay type: cell-based, human; details: NCI-H23, lung cancer, K-Ras G12C
How it was run: as §1

MDA-MB-231 = assay: Growth inhibition; assay type: cell-based, human; details: MDA-MB-231, breast cancer, K-Ras G13D
How it was run: as §1

HME1 = assay: Growth inhibition; assay type: cell-based, human; details: HME1, normal mammary epithelial cells, K-Ras WT
How it was run: (§2)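 GI50 determined for growth of the test compound's target cells; values averaged across three independent experiments, each run in duplicate.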

MCF10A = assay: Growth inhibition; assay type: cell-based, human; details: normal mammary epithelial cells, K-Ras WT
How it was run: as §2

CCCCCCCCCCCCCC(=S)NCCCCC(NC(=O)OCc1ccccc1)C(=O)Nc1ccccc1 (stereo not shown) [TM]
IC50 (SIRT3): > 50 µM
GI50 (ASPC1): 24 ± 5 µM
GI50 (HCT116): 19 ± 1 µM
GI50 (NCI-H23): 29 ± 6 µM
GI50 (MDA-MB-231): 13 ± 4 µM
GI50 (HME1): > 50 µM
GI50 (MCF10A): > 50 µM
